Test results reported in ChEMBL document CHEMBL2157989, “Synthesis and biological evaluation of antibody conjugates of phosphate prodrugs of cytotoxic DNA alkylators for the targeted treatment of cancer” (J Med Chem, 2012).
Converted amounts (≈) assume the structure as drawn.

Legend:
[1] = Prodrug activation assessed as enzyme-mediated compound dephosphorylation in presence of porcine kidney alkaline phosphatase P4439 at pH 7.4 by HPLC; conditions: pig, isolated protein
[2] = Solubility in hexane at 1.5 mg sonicated for 45 mins followed by centrifugation for 45 mins by UV/Vis spectroscopy; type: physicochemical; conditions: 0.75 h
Method in brief: (§1)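 Solid compound (~1.5 mg) in the stated solvent was sonicated 45 min, then centrifuged at 1400g for 45 min. The supernatant concentration was read by UV/vis at 340 nm, using ε = 41500 M⁻¹ cm⁻¹ for the free phenols and 34500 M⁻¹ cm⁻¹ for the phosphate prodrugs (pH 7.0 values).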

[3] = test system: COLO 205; assay: Cytotoxicity against human COLO205 cells assessed as cell survival after 72 hrs by clonogenic assay; type: functional, cell-based; conditions: COLO 205, 72 h
Method in brief: (§2)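 Cells were kept in RPMI 1640 with 10% heat-inactivated FBS at 37 °C and 6% CO₂. They were plated at 1000–5000 cells/well and exposed to 0–3 nM test agent for 72 h. Medium was then replaced and colonies grew for 7–10 days in total after plating. Colonies were fixed and stained with 0.2% crystal violet in 10% formalin/PBS, then counted. Surviving fraction = colonies in treated wells / colonies in control wells; IC₅₀ was taken from this.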

[4] = Prodrug activation assessed as enzyme-mediated compound dephosphorylation in presence of human semen prostatic acid phosphatase P1649 at pH 7.4 by HPLC; conditions: isolated protein
[5] = Solubility in water at 1.5 mg sonicated for 45 mins followed by centrifugation for 45 mins by UV/Vis spectroscopy; type: physicochemical; conditions: 0.75 h; method in brief: as §1
[6] = Prodrug activation assessed as enzyme-mediated compound dephosphorylation in presence of rabbit intestine alkaline phosphatase P2256 at pH 7.4 by HPLC; conditions: isolated protein
[7] = test system: Ramos; assay: Cytotoxicity against human Ramos cells assessed as cell survival after 72 hrs in presence of bovine alkaline phosphatase by clonogenic assay; type: functional, cell-based
Method in brief: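 Clonogenic assay: cells in RPMI 1640 with 10% heat-inactivated FBS were plated at 1000–5000 cells/well. Test agent (0–3 nM) was combined with alkaline phosphatase from bovine liver, and cells were exposed for 72 h. Colonies then grew for 7–10 days after plating and were stained with 0.2% crystal violet in 10% formalin/PBS. Surviving fraction is relative to untreated control wells.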

[8] = test system: Ramos; assay: Cytotoxicity against human Ramos cells assessed as cell survival after 72 hrs by clonogenic assay; type: functional, cell-based; method in brief: as §2
[9] = Solubility in toluene at 1.5 mg sonicated for 45 mins followed by centrifugation for 45 mins by UV/Vis spectroscopy; type: physicochemical; conditions: 0.75 h; method in brief: as §1
[10] = Prodrug conversion assessed as 1-[S]-(Chloromethyl)-5-hydroxy-3-{{5-[5-(4-methyldithio-3,3- dimethyl butyryl)indol-2-yl-carbonyl amino]indole-2-yl}carbonyl}- 1,2-dihydro-3H-benz[e]indole formation in presence of porcine mucosa alkaline phosphatase at pH 7.4; type: physicochemical; conditions: pig, isolated protein
[11] = Prodrug activation assessed as enzyme-mediated compound dephosphorylation in presence of wheat germ acid phosphatase Sigma P3627 at pH 7.4 by HPLC; conditions: isolated protein
[12] = Prodrug activation assessed as enzyme-mediated compound dephosphorylation in presence of bovine alkaline phosphatase P8361 at pH 7.4 by HPLC; conditions: cattle, isolated protein
[13] = Solubility in water containing 5% DMSO at 1.5 mg sonicated for 45 mins followed by centrifugation for 45 mins by UV/Vis spectroscopy; type: physicochemical; conditions: 0.75 h
[14] = Prodrug activation assessed as enzyme-mediated compound dephosphorylation in presence of canine intestine alkaline phosphatase P8639 at pH 7.4 by HPLC; conditions: dog, isolated protein
[15] = Prodrug activation assessed as enzyme-mediated compound dephosphorylation in presence of human placenta alkaline phosphatase from P3895 at pH 7.4 by HPLC; conditions: isolated protein
[16] = Cytotoxicity against human NAMALWA cells assessed as cell survival after 72 hrs by clonogenic assay; type: functional, cell-based; conditions: NAMALVA; method in brief: as §2
[17] = Solubility in DMSO at 1.5 mg sonicated for 45 mins followed by centrifugation for 45 mins by UV/Vis spectroscopy; type: physicochemical; conditions: 0.75 h; method in brief: as §1
[18] = Prodrug activation assessed as enzyme-mediated compound dephosphorylation in presence of bovine kidney alkaline phosphatase P4653 at pH 7.4 by HPLC; conditions: cattle, isolated protein
[19] = Solubility of the compound in 100% buffer at pH 7 at 1.5 mg sonicated for 45 mins followed by centrifugation for 45 mins by UV/Vis spectroscopy; type: physicochemical
[20] = Prodrug activation assessed as enzyme-mediated compound dephosphorylation in presence of bovine semen prostatic acid phosphatase P3147 at pH 7.4 by HPLC; conditions: cattle, isolated protein
[21] = Solubility in ethanol at 1.5 mg sonicated for 45 mins followed by centrifugation for 45 mins by UV/Vis spectroscopy; type: physicochemical; conditions: 0.75 h; method in brief: as §1
[22] = Solubility in ethyl acetate at 1.5 mg sonicated for 45 mins followed by centrifugation for 45 mins by UV/Vis spectroscopy; type: physicochemical; conditions: 0.75 h; method in brief: as §1
[23] = Solubility in chloroform at 1.5 mg sonicated for 45 mins followed by centrifugation for 45 mins by UV/Vis spectroscopy; type: physicochemical; conditions: 0.75 h; method in brief: as §1
[24] = Solubility in water containing 5% THF at 1.5 mg sonicated for 45 mins followed by centrifugation for 45 mins by UV/Vis spectroscopy; type: physicochemical; conditions: 0.75 h
[25] = Solubility in DMA at 1.5 mg sonicated for 45 mins followed by centrifugation for 45 mins by UV/Vis spectroscopy; type: physicochemical; conditions: 0.75 h; method in brief: as §1
[26] = Prodrug conversion assessed as 1 - [ S ] - ( Ch l o r ome t h y l ) - 5 - h y d r o x y - 3 - { { 5 - [ 5 - ( 3 -methyldithiopropionyl)indol-2-yl-carbonyl amino]indole-2-yl}- carbonyl}-1,2-dihydro-3H-benz[e]indole formation in presence of bovine liver alkaline phosphatase at pH 7.4; type: physicochemical; conditions: cattle, isolated protein
[27] = Prodrug conversion assessed as 5-(3-(Methyldisulfanyl)propanamido)-N-(2-((9aS)-4-oxo-2,4,9,9atetrahydro- 1H-benzo[e]cyclopropa[c]indole-2-carbonyl)-1H-indol- 5-yl)-1H-indole-2-carboxamide in cyclopropyl by HPLC analysis; type: physicochemical
[28] = Prodrug activation assessed as enzyme-mediated compound dephosphorylation in presence of porcine intestine mucosa alkaline phosphatase P4002 at pH 7.4 by HPLC; conditions: pig, isolated protein
[29] = Solubility in water containing 5% dioxane at 1.5 mg sonicated for 45 mins followed by centrifugation for 45 mins by UV/Vis spectroscopy; type: physicochemical; conditions: 0.75 h
[30] = Prodrug activation assessed as enzyme-mediated compound dephosphorylation in presence of calf intestine alkaline phosphatase P7923 at pH 7.4 by HPLC; conditions: cattle, isolated protein
[31] = Prodrug activation assessed as enzyme-mediated compound dephosphorylation in presence of bovine liver alkaline phosphatase P7034 at pH 7.4 by HPLC; conditions: cattle, isolated protein
[32] = Solubility of the compound in 20% DMA and 80% buffer at pH 7 at 1.5 mg sonicated for 45 mins followed by centrifugation for 45 mins by UV/Vis spectroscopy; type: physicochemical
Method in brief: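 About 1.5 mg of compound is sonicated for 45 min in pH 7.0 buffer containing 10% or 20% DMA, then centrifuged at 1400g for 45 min. Supernatant concentration is read by UV/vis at 340 nm. ε at pH 7.0 is 41500 M⁻¹ cm⁻¹ for DC1–SR₂ compounds and 34500 M⁻¹ cm⁻¹ for phosphate prodrugs.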

## CSSCCC(=O)Nc1ccc2[nH]c(C(=O)Nc3ccc4[nH]c(C(=O)N5C[C@@H](CCl)c6c5cc(OP(=O)(O)O)c5ccccc65)cc4c3)cc2c1
[1]
  Drug metabolism: Active
[2]
  solubility: Insoluble
[3]
  IC50: > 3 nM
[4]
  Drug metabolism: Active
[5]
  solubility: Insoluble
[6]
  Drug metabolism: Active
[7]
  IC50: 0.08 nM
[8]
  IC50: 1.9 nM
[9]
  solubility: Insoluble
[10]
  Drug metabolism: Active
[11]
  Drug metabolism: Active
[12]
  Drug metabolism: Active
[13]
  solubility: soluble
[14]
  Drug metabolism: Active
[15]
  Drug metabolism: Active
[16]
  IC50: 2.9 nM
[17]
  solubility: soluble
[18]
  Drug metabolism: Active
[19]
  solubility at 0.75 h: 19 µM (≈ 14.5 µg/mL)
[20]
  Drug metabolism: Active
[21]
  solubility: Insoluble
[22]
  solubility: Insoluble
[23]
  solubility: Insoluble
[24]
  solubility: soluble
[25]
  solubility: soluble
[26]
  Drug metabolism: Active
[27]
  Drug metabolism: Active
[28]
  Drug metabolism: Active
[29]
  solubility: soluble
[30]
  Drug metabolism: Active
[31]
  Drug metabolism: Active
[32]
  solubility at 0.75 h: > 6000 µM

## CSSC(C)(C)CCC(=O)Nc1ccc2[nH]c(C(=O)Nc3ccc4[nH]c(C(=O)N5C[C@@H](CCl)c6c5cc(OP(=O)(O)O)c5ccccc65)cc4c3)cc2c1
[1]
  Drug metabolism: Active
[2]
  solubility: Insoluble
[3]
  IC50: > 3 nM
[4]
  Drug metabolism: Active
[5]
  solubility: Insoluble
[6]
  Drug metabolism: Active
[7]
  IC50: 0.09 nM
[8]
  IC50: 2 nM
[9]
  solubility: Insoluble
[10]
  Drug metabolism: Active
[11]
  Drug metabolism: Active
[12]
  Drug metabolism: Active
[13]
  solubility: soluble
[14]
  Drug metabolism: Active
[15]
  Drug metabolism: Active
[16]
  IC50: 2.8 nM
[17]
  solubility: soluble
[18]
  Drug metabolism: Active
[19]
  solubility at 0.75 h: 19 µM (≈ 15.3 µg/mL)
[20]
  Drug metabolism: Active
[21]
  solubility: Insoluble
[22]
  solubility: Insoluble
[23]
  solubility: Insoluble
[24]
  solubility: soluble
[25]
  solubility: soluble
[26]
  Drug metabolism: Active
[27]
  Drug metabolism: Active
[28]
  Drug metabolism: Active
[29]
  solubility: soluble
[30]
  Drug metabolism: Active
[31]
  Drug metabolism: Active
[32]
  solubility at 0.75 h: > 6000 µM
